Laboratory results reported in ChEMBL document CHEMBL5316304, “Collaborative Virtual Screening Identifies a 2-Aryl-4-aminoquinazoline Series with Efficacy in an In Vivo Model of Trypanosoma cruzi Infection” (J Med Chem, 2023).
Converted amounts (≈) assume the structure as drawn. The source made the active and inactive calls. The calls are words filed in the database; no cut-off is given here.

Tests used:
[1] = tested on: Trypanosoma cruzi; test: Antitrypanosomal activity against intracellular Trypanosoma cruzi infected in human U2OS cells assessed as parasite growth inhibition incubated for 72 hrs by confocal microscopy; format: functional, organism-based
[2] = Selectivity index, ratio of IC50 for human U2OS cells to IC50 for intracellular Trypanosoma cruzi infected in human U2OS cells; format: toxicity, cell-based; conditions: for selectivity ratio: U2OS cells, read-out: Selectivity Index
Summary of the method: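 Host U2OS cell counts and intracellular parasite infection ratio were read from the same 72 h DRAQ5-stained confocal imaging assay. CC50 and EC50 came from 4-parameter logistic fits, and the selectivity index is their ratio.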

[3] = Plasma protein binding in mouse at 2 uM incubated for 6 hrs by LC/MS/MS analysis; format: ADME
[4] = Kinetic solubility of compound in aqueous buffer at pH 6.8 incubated for 16 to 24 hrs by HPLC analysis; format: physicochemical; conditions: time 16-24 hrs, read-out: Kinetic_solubility
[5] = Permeability of compound incubated for 3 hrs by PAMPA assay; format: ADME; conditions: read-out: permeability
[6] = Cmax in Balb/C mouse at 50 mg/kg, po or 1 mg/kg, iv by LC/MS/MS analysis; format: ADME, organism-based; set-up: dose 50 mg/kg, route po; conditions: in vivo
Summary of the method: (§1)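 Female Balb/c mice received a single i.v. dose of 1 mg/kg and a single oral dose of 50 mg/kg. PK parameters came from blood concentration–time profiles. Brain-to-plasma ratio was taken at 0.5 h.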

[7] = AUC (0 to last) in Balb/C mouse at 50 mg/kg, po or 1 mg/kg, iv by LC/MS/MS analysis; format: ADME, organism-based; set-up: dose 50 mg/kg, route po; conditions: in vivo; summary of the method: as §1
[8] = Oral bioavailability in Balb/C mouse plasma at 50 mg/kg by LC/MS/MS analysis; format: ADME, organism-based; conditions: in vivo
[9] = Volume of distribution at steady state in Balb/C mouse plasma at 50 mg/kg, po or 1 mg/kg, iv by LC/MS/MS analysis; format: ADME, organism-based; conditions: in vivo; summary of the method: as §1
[10] = Half life in Balb/C mouse at 1 mg/kg, iv by LC/MS/MS analysis; format: ADME, organism-based; conditions: in vivo; summary of the method: as §1
[11] = Ratio of drug level in Balb/C mouse brain to plasma at 50 mg/kg, po or 1 mg/kg, iv measured after 0.5 hrs by LC/MS/MS analysis; format: ADME, organism-based; summary of the method: as §1
[12] = Toxicity in Balb/C mouse assessed as drug tolerability at 50 mg/kg, po by LC/MS/MS analysis; format: organism-based; conditions: in vivo
[13] = Toxicity in Balb/C mouse assessed as drug tolerability at 50 mg/kg, po bid measured after 5 days by LC/MS/MS analysis; format: organism-based; conditions: in vivo, 120 h, time 5 day
Summary of the method: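 Healthy female mice, one per group, were dosed orally twice daily for 5 days at 10, 50 or 100 mg/kg, with vehicle controls (0.5% HPMC/0.5% benzyl alcohol/0.4% Tween 80 in water). Readouts were mortality, clinical signs, body weight, food consumption and gross pathology.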

[14] = Toxicity in Balb/C mouse assessed as adverse reactions at 50 mg/kg, po by LC/MS/MS analysis; format: organism-based; conditions: in vivo
[15] = Intrinsic clearance in mouse liver microsomes at 1 uM incubated for 15 to 30 mins by LC/MS/MS analysis; format: ADME, Microsome; conditions: time 15-30 min
[16] = tested on: Trypanosoma cruzi; test: Inhibition of Trypanosoma cruzi CYP51 upto 100 uM by fluorescence based assay
[17] = Intrinsic clearance in human liver microsomes at 1 uM incubated for 15 to 30 mins by LC/MS/MS analysis; format: ADME, Microsome; conditions: time 15-30 min
[18] = Selectivity index, ratio of IC50 for human THP-1 cells to IC50 for Leishmania donovani infected in human THP-1 cells; format: toxicity, cell-based; conditions: read-out: Selectivity Index
[19] = tested on: Trypanosoma cruzi; test: Antitrypanosomal activity against acute-stage Trypanosoma cruzi CL Brener infected in BALB/c mouse assessed as reduction in parasite burden at 50 mg/kg, po bid administered for 5 days measured after 14 days by bioluminescence imaging based analysis; format: functional, organism-based; conditions: time 14.0 day

| SMILES | IC50 ([1]; Trypanosoma cruzi, U2OS, 72 h) | solubility kinetic [4] | Papp at 3 h [5] | intrinsic clearance (CLint) [15] | selectivity ratio [2] | further results |
| --- | --- | --- | --- | --- | --- | --- |
| CC(C)(Nc1nc(-c2ccccn2)nc2ccccc12)c1ccccn1 | 1 µM | 83 µg/mL (≈ 243 µM) | 25.8 ×10⁻⁶ cm/s |  | 25 | PPB [3]: 94.2%; Cmax [6]: 6240 ng/mL; AUC(0-t) [7]: 59900 ng·h/mL; F [8]: > 100%; Vdss [9]: 0.909 L/kg; half-life [10]: 1.13 h; BPR [11]: 1.6; Activity [12]: Non-Toxic; Activity [13]: Toxic; Activity [14]: Non-Toxic |
| c1ccc(-c2nc(NC3(c4ccccn4)CC3)c3ccccc3n2)nc1 | 4.2 µM | 84 µg/mL (≈ 247 µM) | 21.9 ×10⁻⁶ cm/s | 24 µL/min/mg | 12 | CLint [17]: 7 µL/min/mg |
| c1ccc(-c2nc(N3CCc4ccccc4C3)c3ccccc3n2)nc1 | 0.72 µM | 10 µg/mL (≈ 29.5 µM) | 40.8 ×10⁻⁶ cm/s | 464 µL/min/mg | 6.6 | CLint [17]: 150 µL/min/mg |
| Cn1ccc2nc(-c3ccccn3)nc(N3CCC(c4ccccn4)C3)c21 (configuration not stated) | 0.56 µM | 90 µg/mL (≈ 253 µM) | 21.9 ×10⁻⁶ cm/s |  | 16 |  |
| CCn1cc2nc(-c3ccccn3)nc(N3CCC(c4ccccn4)C3)c2n1 (configuration not stated) | 0.1 µM | 94 µg/mL (≈ 253 µM) | 22 ×10⁻⁶ cm/s | 70 µL/min/mg | 2.8 | CLint [17]: < 1 µL/min/mg |
| Cc1nc(-c2ccccn2)nc(NCc2ccccc2)c1Cl | > 50 µM |  |  |  |  | selectivity ratio [18]: > 2.5 |
| Cn1ncc2nc(-c3ccccn3)nc(N3CCC(c4ccccn4)C3)c21 (configuration not stated) | 1.8 µM | 99 µg/mL (≈ 277 µM) | 17.1 ×10⁻⁶ cm/s |  | 2.9 |  |
| c1ccc(-c2nc(N3CCC(c4ccccn4)C3)c3ccccc3n2)nc1 (stereo in doubt; 85-tR2) |  |  |  |  |  | IC50 ([1]; u2os): 0.96 µM; Selectivity Index [2]: 6.4 |
| O=S(=O)(c1cccs1)N1CCc2nc(-c3ccccn3)nc(N3CCCCCC3)c2C1 | 0.86 µM |  |  |  | > 58 |  |
| c1ccc(CNc2nc(-c3ccccn3)nc3ccccc23)cc1 | 0.13 µM |  |  |  | 57 |  |
| Cc1cccnc1CNc1nc(-c2ccccn2)nc2ccccc12 | 1.6 µM |  |  |  | 15 |  |
| c1ccc(CN2CCN(c3nc(-c4ccccn4)nc4ccccc34)CC2)cc1 | 0.45 µM |  |  |  | 27 |  |
| Cc1ccc(Nc2nc(-c3ccccn3)nc3ccccc23)nc1 | 0.1 µM |  |  |  | < 1 |  |
| c1ccc(CCNc2nc(-c3ccccn3)nc3ccccc23)nc1 | 3.4 µM |  |  |  | 14 |  |
| CCn1ncc2c(N3CCC(c4ccccn4)C3)nc(-c3ccccn3)nc21 (configuration not stated) | 18 µM |  |  |  | 2.8 |  |
| c1ccc(-c2nc(N3CCC(c4ccccn4)C3)c3ccccc3n2)nc1 (racemic) |  |  |  |  |  | Activity [19]: inactive |
| Cn1ccnc1CNc1nc(-c2ccccn2)nc2ccccc12 | 3.3 µM |  |  |  | 14 |  |
| CCn1ncc2nc(-c3ccccn3)nc(N3CCC(c4ccccn4)C3)c21 (configuration not stated) | 1.2 µM |  |  |  | 2.7 |  |
| c1ccc(-c2nc(Nc3ccc4[nH]ncc4c3)c3ccccc3n2)nc1 | 6.2 µM |  |  |  | 3.5 |  |
| Cc1ccc(Nc2nc(-c3ccccn3)nc3ccccc23)cn1 | 31 µM |  |  |  | 1.6 |  |
| Cc1cnc(C)c(Nc2nc(-c3ccccn3)nc3ccccc23)c1 | 14 µM | 31 µg/mL (≈ 94.7 µM) | 20.1 ×10⁻⁶ cm/s | 154 µL/min/mg | 3.6 | CLint [17]: < 1 µL/min/mg |
| c1ccc(CNc2nc(-c3ccccn3)nc3ccccc23)nc1 | 4.4 µM |  |  |  | 11 |  |

More lines, main results first:

| IC50 ([1]; Trypanosoma cruzi, U2OS, 72 h) | solubility kinetic [4] | Papp at 3 h [5] | intrinsic clearance (CLint) [15] | SMILES | selectivity ratio [2] | further results |
| --- | --- | --- | --- | --- | --- | --- |
| 0.41 µM |  |  | > 500 µL/min/mg | Fc1ccc(C2CCN(c3nc(-c4ccccn4)nc4ccccc34)C2)cc1 (configuration not stated) | 9.2 | inhibition [16]: inactive |
| 0.43 µM | 69 µg/mL (≈ 227 µM) | 36.4 ×10⁻⁶ cm/s | 452 µL/min/mg | CC1CCCN(c2nc(-c3ccccn3)nc3ccccc23)C1 (configuration not stated) | 19 | CLint [17]: 188 µL/min/mg |
| 0.43 µM | 15 µg/mL (≈ 40.8 µM) | 29.1 ×10⁻⁶ cm/s | > 500 µL/min/mg | c1ccc(N2CCN(c3nc(-c4ccccn4)nc4ccccc34)CC2)cc1 |  | CLint [17]: 95 µL/min/mg |
| 0.36 µM | 0.1 µg/mL (≈ 0.273 µM) | 41.6 ×10⁻⁶ cm/s | 318 µL/min/mg | c1ccc(C2CCCN(c3nc(-c4ccccn4)nc4ccccc34)C2)cc1 (configuration not stated) | 6.4 | CLint [17]: 205 µL/min/mg |
|  | 7.7 µg/mL (≈ 20.9 µM) | 43 ×10⁻⁶ cm/s | > 500 µL/min/mg | c1ccc(OC2CCN(c3nc(-c4ccccn4)nc4ccccc34)C2)cc1 (configuration not stated) | 6.5 | CLint [17]: 361 µL/min/mg |
| 0.41 µM | 59 µg/mL (≈ 194 µM) | 44.1 ×10⁻⁶ cm/s | > 500 µL/min/mg | CC1CCN(c2nc(-c3ccccn3)nc3ccccc23)CC1 |  | CLint [17]: 112 µL/min/mg |
| 7 µM |  |  |  | N#CC1CCN(c2nc(-c3ccccn3)nc3ccccc23)C1 (configuration not stated) | 7.2 |  |
| 24 µM |  |  |  | N#CC1CCN(c2nc(-c3ccccn3)nc3ccccc23)CC1 | 2.1 |  |
| 1.3 µM |  |  |  | c1ccc(-c2nc(N3CCCC(c4ccccn4)C3)c3ccccc3n2)nc1 (configuration not stated) | 7.3 |  |
| 1.1 µM |  |  |  | c1ccc(-c2nc(N3CCCC3)c3ccccc3n2)nc1 | 8.6 |  |
| 18 µM |  |  |  | N#CC1CCCN(c2nc(-c3ccccn3)nc3ccccc23)C1 (configuration not stated) | 2.7 |  |
| 0.28 µM | 0.7 µg/mL (≈ 1.99 µM) |  | > 500 µL/min/mg | c1ccc(C2CCN(c3nc(-c4ccccn4)nc4ccccc34)C2)cc1 (configuration not stated) | 9.7 |  |
| 27 µM |  |  |  | c1ccc(-c2nc(N3CCn4ccnc4C3)c3ccccc3n2)nc1 | 1.9 |  |
